Results on five molecules are retold here after ChEMBL document CHEMBL1828545, “Synthesis and characterization of novel PUFA esters exhibiting potential anticancer activities: an in vitro study” (Eur J Med Chem, 2011).

Broadly, the IC50 is the point on the concentration scale where inhibition reaches its midpoint. A higher IC50 goes with lower potency.

The structures appear in SMILES notation. The source made the active and inactive calls. The rule behind the calls is not given here.

For data set [1], the system named is MDA-MB-361. Put plainly: Cytotoxicity against human MDA-MB-361 cells after 94 hrs by MTT assay. As to conditions: MDA-MB-361, 94 h. The format is functional, cell-based. The essentials: (§1)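 Cells seeded at 5 x 10^5 cells/200 µl/well in 96-well plates, grown in medium with 5% FCS. After 24 h, compounds added at 0–15 µM, with ethanol as vehicle control. Incubated 94 h, then medium replaced. MTT (5 mg/ml) added for 2-3 h at 37 °C and dissolved in DMSO. A620 read in triplicate wells. IC50 taken from the concentration giving 50% loss of viability.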
On the technique in general: Tetrazolium assays rely on reduction of a dye to a coloured formazan, in cell work by metabolically active cells.

Data set [2] deals with MDA-MB-361. Put plainly: Induction of apoptosis in human MDA-MB-361 cells assessed as upregulation of caspase 3 expression at 15 uM after 24 hrs by Western blotting. The data set is classed as functional. The essentials: (§2)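 Cells (1 × 10^7/well) grown 24 h in serum-free medium at 37 °C, then treated 24 h, with ethanol as control. Harvested by trypsin and lysed in TNN buffer (50 mM Tris-HCl pH 7.4, NP-40, protease inhibitors). Cytosolic fraction taken from a 10,000 g spin. Protein measured by BCA and equal amounts run on 10% SDS-PAGE. Blotted to nitrocellulose, probed with monoclonal antibodies plus a β-actin reprobe, detected by ECL. Densitometry as mean of triplicates.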

For data set [3], the system named is HepG2. Briefly: Cytotoxicity against human HepG2 cells after 94 hrs by MTT assay. The data set is classed as functional, cell-based. As to conditions: HepG2, 94 h. The essentials: as §1
For the next data set, the system named is A549. Briefly: Cytotoxicity against human A549 cells after 94 hrs by MTT assay. The data set is classed as functional, cell-based. As to conditions: for IC50: A549, 94 h. The essentials: as §1
The subject of data set [4] is MDA-MB-361. Put plainly: Modulation of lipid peroxidation in human MDA-MB-361 cells assessed as malondialdehyde production assessed per 10^6 cells at 25 to 100 uM after 24 hrs by thiobarbituric acid assay. The data set is classed as functional. The essentials: (§3)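 Cells exposed for 24 h to vehicle or to 25, 50 or 100 µM compound. Malondialdehyde measured spectrophotometrically by thiobarbituric acid assay and expressed as nmol MDA per 10^6 cells. Means ± SD of five experiments.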

The test system of the next data set is HL-60. Put plainly: Cytotoxicity against human HL60 cells after 94 hrs by MTT assay. The data set is classed as functional, cell-based. As to conditions: for IC50: HL-60, 94 h. In a few lines: as §1
The next data set deals with SK-MEL-1. Put plainly: Cytotoxicity against human SK-MEL-1 cells after 94 hrs by MTT assay. The format is functional, cell-based. The following applies: for IC50: SK-MEL-1, 94 h. The essentials: as §1
Data set [5] deals with MDA-MB-361. Put plainly: Induction of apoptosis in human MDA-MB-361 cells assessed as upregulation of cytochrome c expression at 15 uM after 24 hrs by Western blotting. The data set is classed as functional. In a few lines:
as §2
For orientation: Immunoblotting shows a protein as a band on a membrane.

In the next data set the test system is HFL1. Briefly: Cytotoxicity against human HFL1 cells after 94 hrs by MTT assay. The format is cell-based. As to conditions: hfl1, 94 h. The essentials:
as §1

Data set [6] concerns HepG2. Put plainly: Induction of apoptosis in human HepG2 cells assessed as upregulation of caspase 3 expression at 15 uM after 24 hrs by Western blotting. The format is functional, cell-based. In a few lines:
as §2

Data set [7] has as its system HepG2. Briefly: Modulation of lipid peroxidation in human HepG2 cells assessed as malondialdehyde production after 24 hrs by thiobarbituric acid assay. The data set is classed as functional, cell-based. The essentials:
as §3

Data set [8] concerns HepG2. Briefly: Induction of apoptosis in human HepG2 cells assessed as upregulation of cytochrome c expression at 15 uM after 24 hrs by Western blotting. The data set is classed as functional. The essentials:
as §2

In the case of `CCCCC/C=C\C/C=C\CCCCCCCC(=O)Oc1c(C(C)C)cccc1C(C)C`, the IC50 with MDA-MB-361 [1] stood at 2.76 µM; in the data set with HepG2 [3], 3.3 µM; in the data set on SK-MEL-1 it was 4.1 µM. Also, the Activity was 33.7% in the data set on MDA-MB-361 [2], 0.25 nmol in the data set with MDA-MB-361 [4], 36.6% with MDA-MB-361 [5] and “Non-toxic” with HFL1. Also, the “growth inhibition (GI)” value in the data set with A549 and in the data set with HL-60 was “Active” each time.

On to `CCCCC/C=C\C/C=C\C/C=C\C/C=C\CCCC(=O)Oc1c(C(C)C)cccc1C(C)C`, for which the IC50 came out at 7.21 µM in the data set on MDA-MB-361 [1], 3.1 µM in the data set with HepG2 [3], 4.6 µM in the data set with A549 and 3.9 µM with HL-60. In the data set with HepG2 [6], the result was inactive. The Activity entry in the data set on HepG2 [7] is “Dose-dependent effect”; in the data set with HepG2 [8], 24.2%. Also, in the data set with SK-MEL-1, the “growth inhibition (GI)” value was “Active”.

Turning to `CCCCC/C=C\C/C=C\CCCCCCCC(=O)Oc1ccc(C(C)C)cc1C(C)C`, the values for the half-maximal inhibitory concentration (IC50) in the data set on MDA-MB-361 [1], with HepG2 [3] and in the data set on SK-MEL-1 were 3.2 µM, 4.1 µM and 4.9 µM, respectively. The Activity was 32.6% with MDA-MB-361 [2], 0.25 nmol in the data set on MDA-MB-361 [4], 35.2% in the data set on MDA-MB-361 [5] and “Non-toxic” with HFL1. Also, the “growth inhibition (GI)” value with A549 and in the data set with HL-60 was “Active” throughout.

As for `CCCCC/C=C\C/C=C\C/C=C\C/C=C\CCCC(=O)Oc1ccc(C(C)C)cc1C(C)C`, the concentration for half-maximal inhibition (IC50) in the data set with MDA-MB-361 [1] turned out to be 7.5 µM; with HepG2 [3] it was 3.7 µM; in the data set with A549 it was 5.3 µM; with HL-60, 4.4 µM. Also, the result in the data set on HepG2 [6] was inactive. The Activity entry in the data set on HepG2 [7] is “Dose-dependent effect”; in the data set on HepG2 [8], 24.7%; in the data set with HFL1, “Toxic”. Moreover, the “growth inhibition (GI)” value in the data set with SK-MEL-1 is “Active”.

Regarding `COc1cccc2c1C(=O)c1c(O)c3c(c(O)c1C2=O)C[C@@](O)(C(=O)CO)C[C@@H]3O[C@H]1C[C@H](N)[C@H](O)[C@H](C)O1` [DOXORUBICIN], the IC50 in the data set with MDA-MB-361 [1] stood at 2.03 µM; with HepG2 [3], 2.17 µM; in the data set on A549, 3.6 µM; in the data set on HL-60 it was 3.14 µM; in the data set with SK-MEL-1, 3.09 µM. In the data set with HFL1, the Activity result is recorded as “Non-toxic”.
